# Measurements: ChEMBL document CHEMBL1141125, “Heteroaryl-substituted naphthalenes and structurally modified derivatives: selective inhibitors of CYP11B2 for the treatment of congestive heart failure and myocardial fibrosis” (J Med Chem, 2005)
# Biological target: T1, Cytochrome P450 11B1, mitochondrial (Homo sapiens, UniProt P15538)
# T1 sequence (P15538 whole entry): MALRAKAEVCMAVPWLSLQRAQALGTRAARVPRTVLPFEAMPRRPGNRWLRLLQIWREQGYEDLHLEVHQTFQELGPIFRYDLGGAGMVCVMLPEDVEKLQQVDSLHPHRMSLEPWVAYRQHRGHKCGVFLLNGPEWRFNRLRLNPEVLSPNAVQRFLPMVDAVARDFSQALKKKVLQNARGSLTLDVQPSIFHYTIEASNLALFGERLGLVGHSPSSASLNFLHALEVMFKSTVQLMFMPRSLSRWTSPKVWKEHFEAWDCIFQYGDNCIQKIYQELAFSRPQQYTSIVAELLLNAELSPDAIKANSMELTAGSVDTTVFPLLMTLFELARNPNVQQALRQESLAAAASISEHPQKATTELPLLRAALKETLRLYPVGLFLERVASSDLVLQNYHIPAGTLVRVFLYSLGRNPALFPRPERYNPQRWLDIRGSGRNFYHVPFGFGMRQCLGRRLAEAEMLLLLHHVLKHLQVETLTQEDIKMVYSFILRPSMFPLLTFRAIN
# Test: Inhibitory concentration against human cytochrome P450 11B1 expressed in V79 MZh hamster lung fibroblasts, incubated with [14C]deoxycorticosterone
# Conditions: not given; call rule not given here
row,SMILES,IC50
1,COc1cc2ccccc2cc1-n1ccnc1,81 nM
2,COc1ccc2ccc(-c3cccnc3)c(Cl)c2c1,2720 nM
3,c1ccc2ncc(-n3ccnc3)cc2c1,6340 nM
4,COc1ccc2cc(-c3cccnc3)ccc2c1Cl,2520 nM
5,COc1ccc2cc(-c3cccnc3)ccc2c1Br,4480 nM
6,c1cncc(-c2cc3ccccc3c3ccccc23)c1,7550 nM
7,COc1ccc2cc(-n3ccnc3)ccc2c1,849 nM
8,Brc1ccc2cc(-c3cccnc3)ccc2c1,2940 nM
9,CCOc1ccc2cc(-c3cccnc3)ccc2c1,5420 nM
10,COc1ccc2c(Cl)c(-c3cccnc3)ccc2c1Cl,4900 nM
11,c1ccc2cc(-n3ccnc3)ccc2c1,1320 nM

# Biological target: T2, CYP11B1 (Homo sapiens, UniProt P15538)
# T2 sequence (P15538 whole entry): T1 sequence (P15538 whole entry)
# Test: as above
# Conditions: human, V79 MZh hamster lung fibroblasts expressing human CYP11B1, probe [14C]deoxycorticosterone
row,SMILES,IC50
1,c1ccc2cc(-c3cnc[nH]3)ccc2c1,207 nM

# Biological target: T3, Cytochrome P450 11B2, mitochondrial (Homo sapiens, UniProt P19099)
# T3 sequence (P19099 whole entry): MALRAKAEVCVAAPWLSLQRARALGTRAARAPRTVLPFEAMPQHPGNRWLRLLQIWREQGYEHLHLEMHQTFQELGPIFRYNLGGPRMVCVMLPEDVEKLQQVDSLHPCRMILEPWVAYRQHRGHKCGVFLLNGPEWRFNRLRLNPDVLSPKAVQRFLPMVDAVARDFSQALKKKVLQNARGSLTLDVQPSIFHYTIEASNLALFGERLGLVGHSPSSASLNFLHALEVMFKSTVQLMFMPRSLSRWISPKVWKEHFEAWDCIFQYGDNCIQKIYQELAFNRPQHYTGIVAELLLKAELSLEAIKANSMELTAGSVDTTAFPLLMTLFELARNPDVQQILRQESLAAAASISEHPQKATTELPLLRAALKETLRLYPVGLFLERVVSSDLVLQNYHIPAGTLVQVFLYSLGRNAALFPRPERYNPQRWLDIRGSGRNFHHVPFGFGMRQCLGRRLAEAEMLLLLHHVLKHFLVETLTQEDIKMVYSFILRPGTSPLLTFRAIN
# Test: Inhibitory concentration against human cytochrome P450 11B2 expressed in V79 MZh hamster lung fibroblasts, incubated with [14C]deoxycorticosterone
# Conditions: not given
row,SMILES,IC50
1,COc1cc2ccccc2cc1-n1ccnc1,19 nM
2,COC(=O)c1ccc2cc(-c3cccnc3)ccc2c1,72 nM
3,c1ccc2cc(-c3cnc[nH]3)ccc2c1,296 nM
4,c1ccc2ncc(-n3ccnc3)cc2c1,604 nM
5,COc1ccc2cc(-n3ccnc3)ccc2c1,218 nM
6,c1ccc2cc(-c3cnco3)ccc2c1,12 nM
7,c1ccc2cc(-n3ccnc3)ccc2c1,39 nM

# Biological target: T3, Cytochrome P450 11B2, mitochondrial
# Test: Percent inhibition against human cytochrome P450 11B2 expressed in fission yeast, incubated with [14C]deoxycorticosterone
# Parameters: concentration or dose not given beside the values
# Conditions: not given
row,SMILES,Inhibition
1,COc1cc2ccccc2cc1-n1ccnc1,87%
2,COc1cc2ccccc2cc1-c1cccnc1,30%
3,NC(=O)c1ccc2cc(-c3cccnc3)ccc2c1,0%
4,c1cncc(-c2cnc3ccccc3n2)c1,13%
5,COc1ccc2cc(-c3cccnc3)ccc2c1-c1cccnc1,9%
6,COC(=O)c1ccc2cc(-c3cccnc3)ccc2c1,74%
7,c1ccc2cc(-c3cnc[nH]3)ccc2c1,41%
8,c1ccc2ncc(-n3ccnc3)cc2c1,17%
9,c1cncc(-c2cc3ccccc3c3ccccc23)c1,27%
10,COc1ccc2cc(-n3ccnc3)ccc2c1,49%
11,c1ccc2cc(-c3cnco3)ccc2c1,11%
12,CCCOc1ccc2cc(-c3cccnc3)ccc2c1,36%
13,COc1ccc2cc(-c3ccncc3)ccc2c1,0%
14,CNC(=O)c1ccc2cc(-c3cccnc3)ccc2c1,0%
15,Cn1cncc1-c1ccc2ccccc2c1,28%
16,c1ccc(COc2ccc3cc(-c4cccnc4)ccc3c2)cc1,3%

# Species: Homo sapiens
# Test: Ratio between inhibitory concentration of cytochrome P450 11B1 to cytochrome P450 11B2
# Conditions: not given
# Procedure, shortened: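 Confluent V79 MZh hamster lung fibroblasts expressing human CYP11B1 or CYP11B2, in DMEM. Preincubated 60 min at 37 °C with inhibitor at three or more concentrations. [4-14C]11-deoxycorticosterone substrate, 100 nM. Incubation 120 min for CYP11B1 and 40 min for CYP11B2; controls without inhibitor. Ethyl acetate extraction, then HPTLC with phosphoimager quantification, giving IC50.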
row,SMILES,Selectivity factor
1,COc1cc2ccccc2cc1-n1ccnc1,4
2,COc1ccc2ccc(-c3cccnc3)c(Cl)c2c1,94
3,COC(=O)c1ccc2cc(-c3cccnc3)ccc2c1,145
4,c1ccc2cc(-c3cnc[nH]3)ccc2c1,0.7
5,c1ccc2ncc(-n3ccnc3)cc2c1,10
6,COc1ccc2cc(-c3cccnc3)ccc2c1Cl,192
7,COc1ccc2cc(-c3cccnc3)ccc2c1Br,136
8,COc1ccc2cc(-n3ccnc3)ccc2c1,4
9,Brc1ccc2cc(-c3cccnc3)ccc2c1,196
10,CCOc1ccc2cc(-c3cccnc3)ccc2c1,451
11,N#Cc1ccc2cc(-c3cccnc3)ccc2c1,238
12,c1ccc2cc(-c3cnco3)ccc2c1,66
13,COc1ccc2c(Cl)c(-c3cccnc3)ccc2c1Cl,174

# Biological target: T3, Cytochrome P450 11B2, mitochondrial
# Test: Inhibitory concentration against human cytochrome P450 11B2 expressing in V79 MZh cells using [14C]deoxycorticosterone as substrate measured by screening assay
# Format: cell-based
# Conditions: not given
row,SMILES,IC50
1,COc1cc2ccccc2cc1-n1ccnc1,19.1 nM
2,COc1cc2ccccc2cc1-c1cccnc1,> 500 nM
3,COc1ccc2cc(-n3ccnc3)ccc2c1,218 nM
4,c1ccc2cc(-n3ccnc3)ccc2c1,38.5 nM

# Biological target: T4, Aromatase (Homo sapiens, UniProt P11511)
# T4 sequence (P11511 whole entry): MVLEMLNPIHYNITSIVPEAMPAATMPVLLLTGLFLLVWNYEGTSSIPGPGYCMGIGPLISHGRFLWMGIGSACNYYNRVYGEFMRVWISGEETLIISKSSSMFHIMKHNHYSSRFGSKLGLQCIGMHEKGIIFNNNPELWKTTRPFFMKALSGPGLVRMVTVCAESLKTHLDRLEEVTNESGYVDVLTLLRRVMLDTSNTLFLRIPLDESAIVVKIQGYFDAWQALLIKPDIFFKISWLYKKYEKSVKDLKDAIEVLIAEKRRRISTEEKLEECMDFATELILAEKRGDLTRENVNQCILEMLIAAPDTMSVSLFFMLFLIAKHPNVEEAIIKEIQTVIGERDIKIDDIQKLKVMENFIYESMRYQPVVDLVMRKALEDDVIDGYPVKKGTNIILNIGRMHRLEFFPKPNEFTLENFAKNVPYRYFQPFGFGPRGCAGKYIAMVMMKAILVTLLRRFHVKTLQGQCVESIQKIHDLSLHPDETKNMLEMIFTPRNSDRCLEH
# Test: not given
# Conditions: not given
row,SMILES,IC50
1,COc1ccc2ccc(-c3cccnc3)c(Cl)c2c1,> 36 µM
2,Brc1ccc2cc(-c3cccnc3)ccc2c1,> 36 µM
3,N#Cc1ccc2cc(-c3cccnc3)ccc2c1,> 36 µM

# Tested on: not listed separately
# Test: Solubility calculated with ACD/I-lab at pH 7.4
# Conditions: read-out: S
row,SMILES,solubility
1,Oc1ccc2cc(-c3cccnc3)ccc2c1,230 µM
2,COc1ccc2ccc(-c3cccnc3)c(Cl)c2c1,14 µM
3,COC(=O)c1ccc2cc(-c3cccnc3)ccc2c1,71 µM
4,COc1ccc2cc(-c3cccnc3)ccc2c1Cl,7.6 µM
5,COc1ccc2cc(-c3cccnc3)ccc2c1Br,39 µM
6,Brc1ccc2cc(-c3cccnc3)ccc2c1,1.3 µM
7,N#Cc1ccc2cc(-c3cccnc3)ccc2c1,160 µM
8,c1cncc(-c2ccc3ccccc3c2)c1,200 µM
9,COc1ccc2c(Cl)c(-c3cccnc3)ccc2c1Cl,7.2 µM
10,COc1ccc2cc(-c3cccnc3)ccc2c1,79 µM
11,c1ccc2cc(-n3ccnc3)ccc2c1,280 µM

# Biological target: Cytochrome P450 2D6 (Homo sapiens, UniProt P10635)
# Test: Inhibition percent against human hepatic cytochrome P450 2D6 enzyme at 20 nM concentration; no inhibition
# Conditions: not given
# Chain of Cytochrome P450 2D6 (P10635 whole entry): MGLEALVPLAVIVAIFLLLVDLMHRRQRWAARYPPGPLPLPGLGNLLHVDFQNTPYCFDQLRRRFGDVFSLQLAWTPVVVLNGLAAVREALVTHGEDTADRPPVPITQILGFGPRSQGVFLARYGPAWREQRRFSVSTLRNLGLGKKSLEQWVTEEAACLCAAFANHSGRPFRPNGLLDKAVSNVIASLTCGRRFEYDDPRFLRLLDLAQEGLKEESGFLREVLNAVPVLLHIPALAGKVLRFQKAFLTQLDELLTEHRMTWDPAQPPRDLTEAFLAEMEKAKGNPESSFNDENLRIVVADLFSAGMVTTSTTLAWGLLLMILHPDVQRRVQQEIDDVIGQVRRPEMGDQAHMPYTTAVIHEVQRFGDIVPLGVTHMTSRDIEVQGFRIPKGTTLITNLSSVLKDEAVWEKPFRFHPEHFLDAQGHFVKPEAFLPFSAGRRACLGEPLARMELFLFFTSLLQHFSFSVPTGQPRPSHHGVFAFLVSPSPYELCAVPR
row,SMILES,Inhibition
1,CCOc1ccc2cc(-c3cccnc3)ccc2c1,Not Active

# Biological target: Cytochrome P450 3A4 (Homo sapiens, UniProt P08684)
# Test: Inhibition percent against human hepatic cytochrome P450 3A4 enzyme at 50 uM concentration; no inhibition
# Format: ADME
# Conditions: not given
# Chain of Cytochrome P450 3A4 (P08684 whole entry): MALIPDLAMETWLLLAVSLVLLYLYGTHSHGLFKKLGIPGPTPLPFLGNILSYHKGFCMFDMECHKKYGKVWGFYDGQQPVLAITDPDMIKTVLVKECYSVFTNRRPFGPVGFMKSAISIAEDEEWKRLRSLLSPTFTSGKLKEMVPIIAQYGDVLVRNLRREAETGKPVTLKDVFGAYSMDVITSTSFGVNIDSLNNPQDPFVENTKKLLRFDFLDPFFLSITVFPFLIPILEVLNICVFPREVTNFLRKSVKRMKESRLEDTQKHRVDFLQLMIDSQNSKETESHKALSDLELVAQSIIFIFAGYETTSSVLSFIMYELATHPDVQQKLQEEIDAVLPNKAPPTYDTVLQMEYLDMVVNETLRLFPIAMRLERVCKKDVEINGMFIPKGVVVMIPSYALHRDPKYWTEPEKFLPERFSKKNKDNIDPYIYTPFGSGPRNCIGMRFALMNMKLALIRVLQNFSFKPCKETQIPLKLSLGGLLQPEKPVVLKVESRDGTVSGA
row,SMILES,Inhibition
1,CCOc1ccc2cc(-c3cccnc3)ccc2c1,Not Active

# Biological target: T5, Steroid 17-alpha-hydroxylase/17,20 lyase (Homo sapiens, UniProt P05093)
# T5 sequence (P05093 whole entry): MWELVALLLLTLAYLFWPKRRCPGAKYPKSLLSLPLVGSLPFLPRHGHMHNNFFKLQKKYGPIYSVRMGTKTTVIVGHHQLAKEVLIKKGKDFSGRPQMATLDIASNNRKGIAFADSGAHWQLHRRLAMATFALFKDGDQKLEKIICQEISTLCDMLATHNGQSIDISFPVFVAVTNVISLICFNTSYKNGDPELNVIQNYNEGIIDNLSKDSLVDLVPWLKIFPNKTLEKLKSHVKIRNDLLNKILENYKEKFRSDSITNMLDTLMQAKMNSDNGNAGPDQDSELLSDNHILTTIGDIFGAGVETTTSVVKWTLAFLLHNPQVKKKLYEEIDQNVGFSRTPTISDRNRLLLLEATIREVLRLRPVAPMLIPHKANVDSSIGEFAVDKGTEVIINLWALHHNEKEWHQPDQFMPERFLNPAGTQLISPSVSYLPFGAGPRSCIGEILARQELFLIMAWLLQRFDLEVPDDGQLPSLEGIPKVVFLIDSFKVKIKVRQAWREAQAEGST
# Test: Percent inhibition against recombinant human cytochrome P450 17A1 using progesterone
# Parameters: concentration or dose not given beside the values
# Conditions: not given
row,SMILES,Inhibition
1,N#Cc1ccc(C2CCCc3cncn32)cc1 (stereo not drawn) [FADROZOLE],5%
2,COc1ccc2ccc(-c3cccnc3)c(Cl)c2c1,94%
3,N#Cc1ccc2cc(-c3cccnc3)ccc2c1,73%
4,COc1ccc2c(Cl)c(-c3cccnc3)ccc2c1Cl,83%
5,COc1ccc2cc(-c3cccnc3)ccc2c1,72%
